Assay results reported in ChEMBL document CHEMBL3877290, “Targeting the entry region of Hsp90's ATP binding pocket with a novel 6,7-dihydrothieno[3,2-c]pyridin-5(4H)-yl amide” (Eur J Med Chem, 2016).
Activity calls are given as the source filed them. The rule behind the calls is not given here.

Tests used:
[1] = Antiproliferative activity against Her2-overexpressing human SKBR3 cells after 1 to 3 days by MTS assay; format: functional; settings: SK-BR-3
Procedure, shortened: (§1)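 Cells seeded at 3 × 10^3 (Skbr3) or 2 × 10^3 (H1975) per well and left to attach overnight, then exposed to varying compound concentrations or 1% DMSO vehicle at 37 °C for 1, 2 and 3 days. Viability read by MTS colorimetric assay at 490 nm and expressed as percent of DMSO-only absorbance. Skbr3 in RPMI 1640 with 25 mM HEPES; H1975 in RPMI 1640 with L-glutamine; both with 10% FBS and penicillin/streptomycin.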

[2] = Antiproliferative activity against gefitinib-resistant human NCI-H1975 cells after 1 to 3 days by MTS assay; format: functional; procedure, shortened: as §1
[3] = target: Heat shock protein HSP 90-alpha (Homo sapiens, UniProt P07900); assay: Inhibition of fluorescein isothiocyanate labeled geldanamycin binding to N-terminal domain of full length human recombinant Hsp90alpha expressed in Escherichia coli BL21 (DE3) after 14 hrs by fluorescence polarization assay
[4] = tested on: NCI-H1975; assay: cells; settings: Homo sapiens, NCI-H1975, 24 h, read-out: Activity
[5] = tested on: NCI-H1975; assay: Induction of apoptosis in gefitinib-resistant human NCI-H1975 cells assessed as cleavage of caspase 3 at 0.5 uM after 24 hrs by Western blot analysis; format: functional, cell-based
Procedure, shortened: (§2)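 H1975 cells seeded 1 × 10^6 per 100 mm dish, attached overnight, exposed 24 h to 0.05, 0.1, 0.5, 1 and 2 µM compound, with 1% DMSO and 1 µM geldanamycin as controls. Lysed in Tris-HCl pH 7.6/NaCl/NP-40/deoxycholate/SDS buffer; 30 µg per lane SDS-PAGE, PVDF, 5% milk block, specific antibodies (PARP, caspase 3, cleaved caspase 3/8, β-actin), HRP secondary, ECL detection.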

[6] = tested on: NCI-H1975; assay: Induction of apoptosis in gefitinib-resistant human NCI-H1975 cells assessed as cleavage of caspase 8 at 0.5 uM after 24 hrs by Western blot analysis; format: functional, cell-based; procedure, shortened: as §2
[7] = tested on: NCI-H1975; assay: Induction of apoptosis in gefitinib-resistant human NCI-H1975 cells assessed as cleavage of PARP at 0.5 uM after 24 hrs by Western blot analysis; format: functional, cell-based; procedure, shortened: as §2
[8] = tested on: NCI-H1975; assay: Induction of apoptosis in gefitinib-resistant human NCI-H1975 cells assessed as necrotic cells at 0.5 uM after 24 hrs by Annexin V-FITC/propidium iodide staining based flow cytometry (reference value: 2.68%); format: functional
[9] = tested on: NCI-H1975; assay: Induction of apoptosis in gefitinib-resistant human NCI-H1975 cells assessed as late apoptotic cells at 0.5 uM after 24 hrs by Annexin V-FITC/propidium iodide staining based flow cytometry (reference value: 2.79%); format: functional
[10] = tested on: NCI-H1975; assay: Induction of apoptosis in gefitinib-resistant human NCI-H1975 cells assessed as early apoptotic cells at 0.5 uM after 24 hrs by Annexin V-FITC/propidium iodide staining based flow cytometry (reference value: 1.85%); format: functional
[11] = Effect on beta-actin level in gefitinib-resistant human NCI-H1975 cells at 0.05 to 2 uM after 24 hrs by Western blot analysis; format: ADME, cell-based; settings: nci-h1975, 24 h; procedure, shortened: as §2
[12] = tested on: NCI-H1975; assay: Antitumor activity against human NCI-H1975 cells xenografted in NOD-scid IL2Rgamma-null mouse assessed as tumor growth inhibition at 10 mg/kg, ip administered daily followed by weekend rest for 2 weeks measured twice per week during compound dosing; format: functional, organism-based
[13] = target: CYP3A (Homo sapiens, UniProt P08684+P20815+P24462+Q9HB55); assay: Inhibition of CYP3A in human liver microsomes assessed as midazolam 1'-hydroxylation by LC/MS/MS analysis; format: ADME; settings: probe midazolam (1'-hydroxylation)
Procedure, shortened: (§3)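 Pooled human liver microsomes incubated without and with compound at 0–50 µM final (acetonitrile below 0.5%); probe activities in cocktail incubation: phenacetin O-deethylation (CYP1A2), tolbutamide 4-hydroxylation (2C9), omeprazole hydroxylation (2C19), dextromethorphan O-demethylation (2D6), midazolam 1'-hydroxylation (3A). Metabolites quantified by tandem mass spectrometry; duplicates; IC50 derived.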

[14] = target: T1, Cytochrome P450 1A2 (Homo sapiens, UniProt P05177); assay: Inhibition of CYP1A2 in human liver microsomes assessed as phenacetin O-deethylation by LC/MS/MS analysis; format: ADME; procedure, shortened: as §3
T1 sequence (P05177 whole entry): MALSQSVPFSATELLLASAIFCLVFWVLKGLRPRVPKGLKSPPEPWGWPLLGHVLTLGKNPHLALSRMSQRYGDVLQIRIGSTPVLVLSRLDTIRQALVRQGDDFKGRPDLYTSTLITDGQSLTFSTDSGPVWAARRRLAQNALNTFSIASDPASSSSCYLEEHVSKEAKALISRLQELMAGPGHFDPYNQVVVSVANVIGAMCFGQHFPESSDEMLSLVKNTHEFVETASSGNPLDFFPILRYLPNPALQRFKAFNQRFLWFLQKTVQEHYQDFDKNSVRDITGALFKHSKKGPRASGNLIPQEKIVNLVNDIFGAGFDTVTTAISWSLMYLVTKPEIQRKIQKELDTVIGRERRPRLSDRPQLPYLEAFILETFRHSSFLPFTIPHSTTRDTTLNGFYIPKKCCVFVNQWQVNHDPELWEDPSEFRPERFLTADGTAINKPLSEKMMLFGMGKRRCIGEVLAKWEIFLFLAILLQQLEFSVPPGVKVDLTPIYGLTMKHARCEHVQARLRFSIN

[15] = target: Cytochrome P450 2C9 (Homo sapiens, UniProt P11712); assay: Inhibition of CYP2C9 in human liver microsomes assessed as tolbutamide 4-methylhydroxylation by LC/MS/MS analysis; format: ADME; procedure, shortened: as §3
[16] = target: Cytochrome P450 2C19 (Homo sapiens, UniProt P33261); assay: Inhibition of CYP2C19 in human liver microsomes assessed as omepraozle hydroxylation by LC/MS/MS analysis; format: ADME; procedure, shortened: as §3
[17] = target: Cytochrome P450 2D6 (Homo sapiens, UniProt P10635); assay: Inhibition of CYP2D6 in human liver microsomes assessed as dextromethorphan O-demethylation by LC/MS/MS analysis; format: ADME; procedure, shortened: as §3
[18] = tested on: Mus musculus; assay: Decrease of Akt level in human NCI-H1975 cells xenografted in NOD-scid IL2Rgamma-null mouse at 10 mg/kg, ip administered daily followed by weekend rest for 2 weeks by immunohistochemical analysis; format: functional, organism-based
[19] = tested on: Mus musculus; assay: Toxicity in NOD-scid IL2Rgamma-null mouse xenografted with human NCI-H1975 cells assessed as mortality at 10 mg/kg, ip administered daily followed by weekend rest for 2 weeks measured twice per week during compound dosing; format: organism-based; settings: in vivo, 336 h
Procedure, shortened: (§4)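 NSG mice (8 per group, randomised) received 2.0 × 10^6 H1975 cells s.c. in the left flank on day zero. Dosing began once tumours reached 500 mm3: i.p. at 10 mg/kg or DMSO vehicle, daily with weekend rest, for 2 weeks. Body weight tracked and deaths recorded during treatment. Housing in individually ventilated cages at 25±2 °C with a 12 h light-dark cycle.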

[20] = tested on: Mus musculus; assay: Toxicity in NOD-scid IL2Rgamma-null mouse xenografted with human NCI-H1975 cells assessed as body weight loss at 10 mg/kg, ip administered daily followed by weekend rest for 2 weeks measured twice per week during compound dosing; format: organism-based; settings: in vivo, 336 h; procedure, shortened: as §4
[21] = tested on: NCI-H1975; assay: Induction of apoptosis in gefitinib-resistant human NCI-H1975 cells assessed as viable cells at 0.5 uM after 24 hrs by Annexin V-FITC/propidium iodide staining based flow cytometry (reference value: 92.68%); format: functional; settings: NCI-H1975, 24 h, read-out: Activity
[22] = target: T2, Heat shock protein HSP90 (Homo sapiens) (UniProt P07900+P08238); settings: NCI-H1975, 0.05 to 2 uM
[23] = target: T2, Heat shock protein HSP90 (Homo sapiens); settings: NCI-H1975, 0.05 to 2 uM; remark: listed apart in the source
[24] = target: T2, Heat shock protein HSP90 (Homo sapiens); settings: NCI-H1975, 0.05 to 2 uM; remark: listed apart in the source
[25] = target: T2, Heat shock protein HSP90 (Homo sapiens); settings: NCI-H1975, 0.05 to 2 uM; remark: listed apart in the source
[26] = target: T2, Heat shock protein HSP90 (Homo sapiens); settings: NCI-H1975, 0.05 to 2 uM; remark: listed apart in the source
[27] = target: T2, Heat shock protein HSP90 (Homo sapiens); settings: NCI-H1975, 0.05 to 2 uM; remark: listed apart in the source

Chain of Cytochrome P450 2C19 (P33261 whole entry): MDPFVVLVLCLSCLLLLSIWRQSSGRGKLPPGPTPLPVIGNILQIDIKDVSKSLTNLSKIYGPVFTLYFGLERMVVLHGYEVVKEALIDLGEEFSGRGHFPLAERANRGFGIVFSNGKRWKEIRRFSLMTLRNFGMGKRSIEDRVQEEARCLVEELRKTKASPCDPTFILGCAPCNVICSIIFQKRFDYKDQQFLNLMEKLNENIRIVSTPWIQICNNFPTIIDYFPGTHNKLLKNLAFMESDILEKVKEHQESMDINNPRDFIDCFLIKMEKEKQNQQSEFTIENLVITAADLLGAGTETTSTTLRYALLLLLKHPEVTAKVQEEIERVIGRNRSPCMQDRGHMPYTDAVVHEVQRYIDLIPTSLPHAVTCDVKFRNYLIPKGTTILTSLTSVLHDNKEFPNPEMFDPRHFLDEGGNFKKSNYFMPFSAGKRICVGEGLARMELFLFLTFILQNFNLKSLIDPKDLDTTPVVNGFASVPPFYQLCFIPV
Chain of Cytochrome P450 2D6 (P10635 whole entry): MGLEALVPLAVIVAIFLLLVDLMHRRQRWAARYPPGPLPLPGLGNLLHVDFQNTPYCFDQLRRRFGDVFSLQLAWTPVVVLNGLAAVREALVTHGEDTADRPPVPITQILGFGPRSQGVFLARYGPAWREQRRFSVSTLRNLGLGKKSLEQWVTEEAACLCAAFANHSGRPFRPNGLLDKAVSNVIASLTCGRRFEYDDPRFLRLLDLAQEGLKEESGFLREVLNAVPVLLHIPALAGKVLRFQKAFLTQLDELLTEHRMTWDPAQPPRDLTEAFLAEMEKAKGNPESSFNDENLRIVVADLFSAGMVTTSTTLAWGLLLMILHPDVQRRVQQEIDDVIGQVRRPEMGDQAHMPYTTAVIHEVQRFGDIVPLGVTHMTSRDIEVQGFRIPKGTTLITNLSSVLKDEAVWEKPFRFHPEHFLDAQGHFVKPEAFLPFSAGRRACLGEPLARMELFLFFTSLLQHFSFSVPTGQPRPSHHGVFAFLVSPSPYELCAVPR
Chain of Cytochrome P450 2C9 (P11712 whole entry): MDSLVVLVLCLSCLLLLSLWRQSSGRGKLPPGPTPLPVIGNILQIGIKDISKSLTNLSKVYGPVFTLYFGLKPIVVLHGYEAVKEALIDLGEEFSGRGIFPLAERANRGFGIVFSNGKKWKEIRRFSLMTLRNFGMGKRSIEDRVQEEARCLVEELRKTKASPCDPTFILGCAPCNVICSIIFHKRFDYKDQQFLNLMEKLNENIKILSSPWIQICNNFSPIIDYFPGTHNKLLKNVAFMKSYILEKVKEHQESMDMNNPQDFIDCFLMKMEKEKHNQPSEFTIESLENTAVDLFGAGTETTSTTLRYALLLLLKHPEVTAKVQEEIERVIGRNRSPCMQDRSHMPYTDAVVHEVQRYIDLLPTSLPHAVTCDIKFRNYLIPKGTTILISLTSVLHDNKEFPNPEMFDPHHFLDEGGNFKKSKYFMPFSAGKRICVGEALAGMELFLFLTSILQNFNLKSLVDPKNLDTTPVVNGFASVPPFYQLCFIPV

SMILES: O=C(c1cc(Cl)c(O)cc1O)N1CCc2ccsc2C1
- GI50 [1]: 5.4 µM
- GI50 [2]: 8.7 µM
- IC50 [3]: 0.136 µM

SMILES: COC1=C2C[C@@H](C)C[C@H](OC)[C@H](O)[C@@H](C)/C=C(\C)[C@H](OC(N)=O)[C@@H](OC)/C=C\C=C(/C)C(=O)NC(=CC1=O)C2=O [GELDANAMYCIN]
- GI50 [1]: 0.43 µM
- GI50 [2]: 0.56 µM
- viability at 1 µM [4]: 65.7%

SMILES: Oc1cc(O)c(-c2nc3ccccc3o2)cc1Cl
- GI50 [1]: > 50 µM
- GI50 [2]: > 50 µM
- IC50 [3]: > 1 µM

SMILES: O=C(Nc1ccccc1)c1cc(Cl)c(O)cc1O
- GI50 [2]: > 50 µM
- IC50 [3]: > 1 µM

SMILES: CC(C)c1cc(C(=O)N2CCc3sccc3C2)c(O)cc1O
- Activity [5]: Active
- Activity [6]: Active
- Activity [7]: Active
- Activity [8]: 3.67%
- Activity [9]: 3.77%
- Activity [10]: 8.67%
- Activity [11]: Non-Toxic
- GI50 [1]: 0.11 µM
- GI50 [2]: 0.31 µM
- IC50 [3]: 0.0503 µM
- TGI [12]: Active
- IC50 [13]: > 50 µM
- IC50 [14]: > 50 µM
- IC50 [15]: > 50 µM
- IC50 [16]: > 50 µM
- IC50 [17]: > 50 µM
- Activity [18]: Active
- Activity [19]: Non-Toxic
- Activity [20]: Non-Toxic
- viability at 0.5 µM [21]: 83.9%
- inhibition [22]: Active
- inhibition [23]: Active
- inhibition [24]: Active
- inhibition [25]: Active
- inhibition [26]: Active
- inhibition [27]: Active
- viability at 1 µM [4]: 76%

SMILES: O=C(c1cc(Cl)c(O)cc1O)N1CCc2ccccc2C1
- GI50 [1]: 7.1 µM
- GI50 [2]: 19.9 µM
- IC50 [3]: 0.183 µM

SMILES: O=C(c1cc(Cl)c(O)cc1O)N1CCN(c2ccccc2)CC1
- GI50 [1]: 9.3 µM
- GI50 [2]: 19.1 µM
- IC50 [3]: 0.481 µM

SMILES: O=C(Nc1ccc(O)cc1)c1cc(Cl)c(O)cc1O
- GI50 [2]: > 50 µM
- IC50 [3]: > 1 µM
